The text below walks through data of ChEMBL document CHEMBL3085690, “Naturally occurring antimicrobial peptide OH-CATH30 selectively regulates the innate immune response to protect against sepsis” (J Med Chem, 2013).

Active and inactive are the calls of the source. The rule behind the calls is not given here. Peptide text beside a SMILES is read from it.

Test [1] is described as follows: Increase of IL-10 protein level in mouse BMDM at 10 ug/ml after 18 hrs by ELISA. In kind it is functional. An outline of the steps:
(§1)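 Bone marrow-derived macrophages (RPMI 1640, 10% FCS, 20% L929-conditioned medium) stimulated with peptide for 18 h. Cytokines and chemokines in culture supernatant quantified by sandwich ELISA. Mean ± SD from three independent experiments, unpaired t test.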

The subject of test [2] is RAW264.7. In words: Downregulation of TLR4/MD2 complex in plasma membrane in mouse RAW264.7 cells relative to LPS. The test is classed as functional. An outline of the steps: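 RAW 264.7 cells in DMEM with 10% FCS, exposed 30 min to peptide (20 μg/mL) or LPS (1 μg/mL). Washed in ice-cold PBS, stained with PE anti-mouse TLR4/MD2 (2 μg/mL) for 30 min on ice. Surface complex measured by flow cytometry.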

The subject of test [3] is BMDM. In words: Increase of IL-1Ra protein level in mouse BMDM at 20 ug/ml after 18 hrs by ELISA. In kind it is functional. An outline of the steps: as §1
On the technique in general: An ELISA detects its analyte on a solid surface through an enzyme-linked reagent.

In test [4] the test system is BMDM. The experiment in a line: Increase of CCL2 protein level in mouse BMDM at 20 ug/ml after 18 hrs by ELISA. The test is classed as functional. The procedure, abridged: as §1
Test [5] relates to Mus musculus. In words: Stimulation of innate immune response in Kunming mouse infected with Pseudomonas aeruginosa ATCC 27853 assessed as effect on TNFalpha production in peritoneal lavage at 10 mg/kg, ip after 5 hrs by ELISA. In kind it is functional, organism-based. Set-up: dose 10 mg/kg.
Test [6] has as its system Mus musculus. In words: Stimulation of innate immune response in Kunming mouse assessed as increase of IL-1Ra level in peritoneal lavage at 10 mg/kg, ip after 5 hrs. The test is classed as functional, organism-based. Set-up: dose 10 mg/kg. The procedure, abridged: (§2)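 Female Kunming mice (18−22 g) received a single ip injection of peptide at 10 mg/kg in sterile saline. Peritoneal lavage was collected in 2 mL of cold sterile saline 5 h later, and cytokines and chemokines were measured by ELISA. Data are mean ± SD from four mice, compared by unpaired t test.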

The subject of test [7] is Mus musculus. In words: Stimulation of innate immune response in Kunming mouse assessed as increase of neutrophils in peritoneal lavage at 10 mg/kg, ip after 5 hrs. The test is classed as functional, organism-based. Set-up: dose 10 mg/kg. The procedure, abridged: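 Female Kunming mice were given peptide ip at 10 mg/kg. At 5 h, peritoneal cells were recovered by lavage with 2 mL PBS and counted. Cells were stained with anti-F4/80-PE and GR1-FITC for 30 min at room temperature and typed by flow cytometry: neutrophils GR1+/F4/80−, resident monocytes/macrophages GR1−/F4/80+, inflammatory monocytes GR1+/F4/80+. Data are mean ± SD from three mice, unpaired t test.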

In test [8] the test system is Mus musculus. The experiment in a line: Stimulation of innate immune response in ip dosed Kunming mouse assessed as protection against Escherichia coli ATCC 25922-induced mortality by measuring survival rate measured up to 7 days. The test is classed as functional, organism-based. An outline of the steps: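 Kunming mice were challenged ip with E. coli 25922 at 2.5 × 10^8 CFU/mouse (n = 10). A single ip dose of peptide, from 1 to 10 mg/kg in sterile saline, was given 5 h before infection. Survival was followed for up to 7 days and compared by log-rank test.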

Test [9] relates to RAW264.7. In words: Inhibition of PGN-induced TNFalpha production in mouse RAW264.7 cells 2 to 50 ug/ml after 6 hrs by ELISA. In kind it is functional, cell-based.
For test [10], the system named is Mus musculus. The experiment in a line: Stimulation of innate immune response in Kunming mouse assessed as protection against Pseudomonas aeruginosa ATCC 27853-induced mortality by measuring survival rate at 10 mg/kg, ip administered 5 hrs before bacterial infection measured up to 7 days. In kind it is functional. To be noted: route intraperitoneal. The procedure, abridged: (§3)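 Female Kunming mice (18−22 g) received a single ip dose in sterile saline 5 h before ip challenge with P. aeruginosa 27853 (8 × 10^7 CFU/mouse; n = 8) or S. aureus 25923 (2 × 10^8 CFU/mouse; n = 10). Mice were checked every 6 h for up to 7 days, with a humane end point. Curves were compared by log-rank test.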

Test [11] has as its system Mus musculus. In words: Stimulation of innate immune response in bacteria infected Kunming mouse assessed as eradicate invading bacteria at 10 mg/kg, ip after 8 hrs. The test is classed as functional, organism-based. Set-up: dose 10 mg/kg.
For test [12], the system named is Mus musculus. In words: Stimulation of innate immune response in Kunming mouse assessed as increase of IL-10 level in peritoneal lavage at 10 mg/kg, ip after 5 hrs. The test is classed as functional, organism-based. Set-up: dose 10 mg/kg. The procedure, abridged: as §2
Test [13] deals with RAW264.7. The experiment in a line: Induction of phagocytic activity in mouse RAW264.7 cells using fluorescently labeled Escherichia coli up to 2 hrs by fluorescent assay. The test is classed as functional, cell-based.
The test system of test [14] is Mus musculus. In words: Stimulation of innate immune response in Kunming mouse assessed as protection against Staphylococcus aureus ATCC 25923-induced mortality by measuring survival rate at 10 mg/kg, ip administered 5 hrs before bacterial infection measured up to 7 days. In kind it is functional. To be noted: route intraperitoneal. An outline of the steps: as §3

For test [15], the system named is Mus musculus. The experiment in a line: Stimulation of innate immune response in Kunming mouse infected with Staphylococcus aureus ATCC 25923 assessed as reduction of bacterial burden in peritoneal lavage by measuring survival rate at 10 mg/kg, ip administered 5 hrs before bacterial infection measured up to 7 days. Also noted: dose 10 mg/kg. In kind it is functional, organism-based. The procedure, abridged:
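Peptide at 10 mg/kg ip was given 5 h before ip challenge with E. coli 25922 (2.5 × 10^8 CFU), P. aeruginosa 27853 (8 × 10^7 CFU) or S. aureus 25923 (2 × 10^8 CFU) per mouse. Viable bacteria were counted in peritoneal lavage collected in 2 mL of cold saline (n = 7, 6 and 8 respectively; unpaired t test). Survival was recorded for up to 7 days.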

For test [16], the system named is BMDM. The experiment in a line: Increase of CXCL2 production in mouse BMDM after 6 hrs by ELISA in presence of KN-62. The test is classed as functional.
In test [17] the test system is BMDM. In words: Increase of CXCL2 production in mouse BMDM after 6 hrs by ELISA in presence of WRW4. The test is classed as functional.
For test [18], the system named is Mus musculus. In words: Stimulation of innate immune response in Kunming mouse assessed as increase of CCL2 level in peritoneal lavage at 10 mg/kg, ip after 5 hrs. The test is classed as functional, organism-based. Also noted: dose 10 mg/kg. The procedure, abridged:
as §2

Test [19] concerns Mus musculus. In words: Stimulation of innate immune response in Kunming mouse assessed as protection against Escherichia coli ATCC 25922-induced mortality by measuring survival rate at 10 mg/kg, ip administered 3 hrs after bacterial infection measured up to 7 days. The test is classed as functional, organism-based. Set-up: dose 10 mg/kg. The procedure, abridged: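 Female Kunming mice were challenged ip with E. coli 25922 at 2.5 × 10^8 CFU/mouse (n = 10). Peptide at 10 mg/kg in sterile saline was given ip at −24 h or +3 h relative to inoculation. Mice were monitored every 6 h and mortality was recorded for up to 7 days, with humane end points. Survival curves were compared by log-rank test.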

Test [20] relates to Mus musculus. In words: Stimulation of innate immune response in neutropenic Kunming mouse infected with Pseudomonas aeruginosa ATCC 27853 assessed as increase of number of neutrophils and inflammatory monocytes in peritoneal lavage at 10 mg/kg, ip up to 24 hrs. In kind it is functional, organism-based. Also noted: dose 10 mg/kg. An outline of the steps: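 Mice were made neutropenic with ip cyclophosphamide, 150 mg/kg on day 0 and 100 mg/kg on day 3. They were then injected ip with peptide at 10 mg/kg. Peritoneal cells were collected up to 24 h afterwards and typed by flow cytometry after GR1/F4/80 staining.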

In test [21] the test system is Mus musculus. In words: Stimulation of innate immune response in Kunming mouse assessed as protection against drug-resistant Staphylococcus aureus-induced mortality by measuring survival rate at 10 mg/kg, ip administered 5 hrs before bacterial infection measured up to 7 days. In kind it is functional. The settings on record: route intraperitoneal. An outline of the steps:
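Female Kunming mice (18−22 g) were dosed ip in sterile saline at 10 mg/kg, 5 h before ip challenge with clinical drug-resistant isolates: E. coli (n = 12), P. aeruginosa (n = 10) or S. aureus (n = 15). Survival was recorded for up to 7 days, with checks every 6 h and euthanasia by CO2 at the humane end point.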

Take `CC[C@H](C)[C@H](NC(=O)[C@@H](NC(=O)[C@H](CCCNC(=N)N)NC(=O)[C@@H]1CCCN1C(=O)[C@H](CCCCN)NC(=O)[C@H](CCCCN)NC(=O)[C@H](Cc1ccccc1)NC(=O)[C@H](Cc1ccccc1)NC(=O)[C@H](CCCCN)NC(=O)[C@H](CCCCN)NC(=O)[C@H](C)NC(=O)[C@H](CCCNC(=N)N)NC(=O)[C@H](CCCCN)NC(=O)[C@H](CCCCN)NC(=O)[C@@H](NC(=O)[C@H](CO)NC(=O)[C@H](CC(N)=O)NC(=O)[C@H](CCCCN)NC(=O)[C@H](CC(C)C)NC(=O)[C@H](CCCCN)NC(=O)[C@H](CCCCN)NC(=O)[C@H](Cc1ccccc1)NC(=O)[C@H](Cc1ccccc1)NC(=O)[C@@H](N)CCCCN)C(C)C)C(C)C)C(=O)NCC(=O)N[C@H](C(=O)N[C@@H](CO)C(=O)N[C@H](C(=O)N1CCC[C@H]1C(=O)N[C@@H](Cc1ccccc1)C(=O)O)[C@@H](C)CC)C(C)C` (H-KFFKKLKNSVKKRAKKFFKKPRVIGVSIPF-OH): the Activity is 156 pg/mL in [1], 20% in the test with RAW264.7 [2] and “Dose-dependent effect” in the test with Mus musculus [8]. Also, the outcome with BMDM [3], in the test with BMDM [4], in the test on Mus musculus [6], in the test on Mus musculus [7], in the test on Mus musculus [12] and in the test with Mus musculus [15] was Active. Further, the result with BMDM [16], in the test on BMDM [17], in the test on Mus musculus [18] and in the test with Mus musculus [19] was Active. Further, the result with Mus musculus [5], in the test with Mus musculus [11], in the test with RAW264.7 [13] and in the test with Mus musculus [20] was inactive. Also, the inhibition result in the test on RAW264.7 [9] is “inactive”. Also, the survival at 10 mg/kg in the test on Mus musculus [10] was greater than 85%; in the test on Mus musculus [14] it was greater than 60%; with Mus musculus [21] it was 63%.
